Assay results taken from ChEMBL document CHEMBL5247599, “New β-arylchalcogeno amines with procognitive properties targeting Carbonic Anhydrases and Monoamine Oxidases” (Eur J Med Chem, 2022).
Activity calls are given as the source filed them. No cut-off for these calls is given here.

What was measured:
[1] = biological target: Carbonic anhydrase 12 (Homo sapiens) (UniProt O43570); assay: Binding affinity to human CA12 by phenol red dye based stopped flow CO2 hydration assay; details: filed as activator
Method in brief: (§1)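 Purified recombinant human CA isoforms. CA-catalysed CO2 hydration was followed by stopped-flow with phenol red at 557 nm, taking initial rates over 10–100 s from at least six traces of the first 5–10% of reaction. Uncatalysed rates were subtracted. Activator stocks were 0.1 mM in deionised water, diluted down to 0.1 nM in assay buffer. K_A came from non-linear least-squares Michaelis–Menten fitting.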

[2] = biological target: Carbonic anhydrase 5A, mitochondrial (Homo sapiens) (UniProt P35218); assay: Binding affinity to human CA5a by phenol red dye based stopped flow CO2 hydration assay; details: filed as activator; method in brief: as §1
[3] = biological target: Carbonic anhydrase 4 (Homo sapiens) (UniProt P22748); assay: Binding affinity to human CA4 by phenol red dye based stopped flow CO2 hydration assay; details: filed as activator; method in brief: as §1
[4] = biological target: Carbonic anhydrase 14 (Homo sapiens) (UniProt Q9ULX7); assay: Binding affinity to human CA14 by phenol red dye based stopped flow CO2 hydration assay; details: filed as activator; method in brief: as §1
[5] = biological target: Carbonic anhydrase 6 (Homo sapiens) (UniProt P23280); assay: Binding affinity to human CA6 by phenol red dye based stopped flow CO2 hydration assay; details: filed as activator; method in brief: as §1
[6] = biological target: T1, Amine oxidase [flavin-containing] A (Homo sapiens, UniProt P21397); assay: Inhibition of human recombinant MAO-A assessed as inhibition of 4-hydroxyquinoline formation using kynuramine as substrate by fluorescence spectrophotometry analysis
T1 sequence (P21397 whole entry): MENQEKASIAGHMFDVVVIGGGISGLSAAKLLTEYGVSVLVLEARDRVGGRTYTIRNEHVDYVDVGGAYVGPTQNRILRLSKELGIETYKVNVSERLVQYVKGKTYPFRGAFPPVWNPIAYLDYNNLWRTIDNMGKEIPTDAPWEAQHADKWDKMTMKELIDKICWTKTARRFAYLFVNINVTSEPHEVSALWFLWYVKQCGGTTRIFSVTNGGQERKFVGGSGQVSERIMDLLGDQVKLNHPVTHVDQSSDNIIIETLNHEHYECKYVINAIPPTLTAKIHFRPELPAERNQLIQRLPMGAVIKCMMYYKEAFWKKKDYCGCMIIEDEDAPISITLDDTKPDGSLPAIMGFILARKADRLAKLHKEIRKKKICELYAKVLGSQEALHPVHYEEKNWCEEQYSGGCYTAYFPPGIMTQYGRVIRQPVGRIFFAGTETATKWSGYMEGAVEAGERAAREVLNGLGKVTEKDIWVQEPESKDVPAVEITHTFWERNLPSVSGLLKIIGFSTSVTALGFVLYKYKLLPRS
Method in brief: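 Recombinant human MAO-A with kynuramine as substrate. The 4-hydroxyquinoline product was quantified by fluorescence spectrophotometry, and IC50 values were determined.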

[7] = biological target: Carbonic anhydrase 5B, mitochondrial (Homo sapiens) (UniProt Q9Y2D0); assay: Binding affinity to human CA5b by phenol red dye based stopped flow CO2 hydration assay; details: filed as activator; method in brief: as §1
[8] = biological target: Carbonic anhydrase 7 (Homo sapiens) (UniProt P43166); assay: Binding affinity to human CA7 by phenol red dye based stopped flow CO2 hydration assay; details: filed as activator; method in brief: as §1
[9] = biological target: Carbonic anhydrase 9 (Homo sapiens) (UniProt Q16790); assay: Binding affinity to human CA9 by phenol red dye based stopped flow CO2 hydration assay; details: filed as activator; method in brief: as §1
[10] = biological target: Carbonic anhydrase 1 (Homo sapiens) (UniProt P00915); assay: Binding affinity to human CA1 by phenol red dye based stopped flow CO2 hydration assay; details: filed as activator; method in brief: as §1
[11] = biological target: Carbonic anhydrase 13 (Homo sapiens) (UniProt Q8N1Q1); assay: Binding affinity to human CA13 by phenol red dye based stopped flow CO2 hydration assay; details: filed as activator; method in brief: as §1
[12] = biological target: T2, Amine oxidase [flavin-containing] B (Homo sapiens, UniProt P27338)
T2 sequence (P27338 whole entry): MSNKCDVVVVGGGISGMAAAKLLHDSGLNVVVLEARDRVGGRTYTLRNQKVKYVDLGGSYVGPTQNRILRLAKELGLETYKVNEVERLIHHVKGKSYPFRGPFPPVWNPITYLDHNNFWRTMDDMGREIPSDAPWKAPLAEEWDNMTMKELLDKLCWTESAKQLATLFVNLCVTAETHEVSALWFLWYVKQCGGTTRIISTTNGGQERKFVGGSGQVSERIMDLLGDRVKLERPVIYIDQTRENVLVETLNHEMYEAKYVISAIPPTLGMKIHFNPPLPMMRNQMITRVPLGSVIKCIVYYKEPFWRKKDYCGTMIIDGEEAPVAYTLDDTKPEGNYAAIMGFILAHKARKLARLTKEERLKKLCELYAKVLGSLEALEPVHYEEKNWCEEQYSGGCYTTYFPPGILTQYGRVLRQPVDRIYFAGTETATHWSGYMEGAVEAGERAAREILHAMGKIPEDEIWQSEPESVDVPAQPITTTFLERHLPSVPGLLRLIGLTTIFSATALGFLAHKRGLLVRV

[13] = biological target: Carbonic anhydrase 3 (Homo sapiens) (UniProt P07451); assay: Binding affinity to human CA3 by phenol red dye based stopped flow CO2 hydration assay; details: filed as activator; method in brief: as §1
[14] = biological target: Carbonic anhydrase 2 (Homo sapiens) (UniProt P00918); assay: Binding affinity to human CA2 by phenol red dye based stopped flow CO2 hydration assay; method in brief: as §1
[15] = system: Mus musculus; assay: Pro-cognitive activity in C57Bl6 mouse assessed as attenuation of long-term memory deficit by measuring increase in exploration time for novel juvenile at 25 nmol/uL, icv measured after 48 hrs by novel object recognition test; format: functional, organism-based
Method in brief: (§2)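 Male adult C57Bl6 mice (8–9 weeks), lateral-ventricle cannula implanted 7 days earlier. Social recognition: 10-min habituation to arena with two empty cups; 24 h later 10-min acquisition with an unfamiliar juvenile (3–4 weeks) under one wire cup. Immediately after, 5 µL i.c.v. infusion at 1 µL/min. Retention at 48 h with familiar and novel juvenile; percentage time exploring each cup (snout-to-cup contact).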

[16] = system: Mus musculus; assay: Pro-cognitive activity in C57Bl6 mouse assessed as attenuation of long-term memory deficit by measuring increase in exploration time for novel juvenile by measuring discrimination index at 50 nmol/uL, icv measured after 48 hrs by novel object recognition test; format: functional
Method in brief: (§3)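 Social recognition in adult male C57Bl6 mice with intracerebroventricular cannulae. Habituation was 10 min with two empty cups. Twenty-four hours later, a novel 3–4-week-old juvenile was placed under one cup for 10 min of exploration, followed immediately by a 5 µL infusion at 1 µL/min. Retention 48 h later offered familiar versus novel juvenile, scoring snout-to-cup contact. DI = (tN−tF)/(tN+tF).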

[17] = system: Mus musculus; assay: Pro-cognitive activity in C57Bl6 mouse assessed as attenuation of long-term memory deficit by measuring increase in exploration time for novel object by measuring discrimination index at 25 nmol/uL, icv measured after 24 hrs by novel object recognition test
[18] = system: Mus musculus; assay: Pro-cognitive activity in C57Bl6 mouse assessed as attenuation of long-term memory deficit by measuring increase in exploration time for novel juvenile at 50 nmol/uL, icv measured after 48 hrs by novel object recognition test; format: functional, organism-based; method in brief: as §2
[19] = system: Mus musculus; assay: Pro-cognitive activity in C57Bl6 mouse assessed as attenuation of long-term memory deficit by measuring increase in exploration time for novel object at 50 nmol/uL, icv measured after 24 hrs by novel object recognition test; format: functional, organism-based
Method in brief: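 Male adult C57Bl6 mice (8–9 weeks), lateral-ventricle cannula implanted one week before. 10-min habituation to empty open-field arena; 24 h later, 5-min acquisition with two identical objects, followed immediately by 5 µL i.c.v. infusion at 1 µL/min. 5-min retention test 24 h after acquisition with one familiar and one novel object; percentage exploration time per object, two-way ANOVA with Bonferroni.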

[20] = system: Mus musculus; assay: Pro-cognitive activity in C57Bl6 mouse assessed as attenuation of long-term memory deficit by measuring increase in exploration time for novel juvenile by measuring discrimination index at 25 nmol/uL, icv measured after 48 hrs by novel object recognition test; format: functional; method in brief: as §3
[21] = system: Mus musculus; assay: Pro-cognitive activity in C57Bl6 mouse assessed as attenuation of long-term memory deficit by measuring increase in exploration time for novel object by measuring discrimination index at 50 nmol/uL, icv measured after 24 hrs by novel object recognition test; format: functional
Method in brief: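 Novel object recognition in adult male C57Bl6 mice. Habituation was 10 min in an empty arena. Twenty-four hours later, mice explored two identical objects for 5 min, then received an immediate 5 µL lateral-ventricle infusion at 1 µL/min. A 5-min retention test with one familiar and one novel object followed 24 h later. Scores were % exploration time and DI = (tN−tF)/(tN+tF).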

Carbonic anhydrase 5B, mitochondrial (Homo sapiens), sequence (Q9Y2D0 whole entry): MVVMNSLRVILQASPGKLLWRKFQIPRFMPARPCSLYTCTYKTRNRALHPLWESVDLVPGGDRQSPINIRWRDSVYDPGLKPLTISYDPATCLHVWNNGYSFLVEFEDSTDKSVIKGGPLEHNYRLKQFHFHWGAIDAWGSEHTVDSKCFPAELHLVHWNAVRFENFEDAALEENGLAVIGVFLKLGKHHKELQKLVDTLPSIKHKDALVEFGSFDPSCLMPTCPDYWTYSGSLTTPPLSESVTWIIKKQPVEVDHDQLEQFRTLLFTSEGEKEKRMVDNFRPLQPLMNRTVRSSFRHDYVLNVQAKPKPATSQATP
Carbonic anhydrase 5A, mitochondrial (Homo sapiens), sequence (P35218 whole entry): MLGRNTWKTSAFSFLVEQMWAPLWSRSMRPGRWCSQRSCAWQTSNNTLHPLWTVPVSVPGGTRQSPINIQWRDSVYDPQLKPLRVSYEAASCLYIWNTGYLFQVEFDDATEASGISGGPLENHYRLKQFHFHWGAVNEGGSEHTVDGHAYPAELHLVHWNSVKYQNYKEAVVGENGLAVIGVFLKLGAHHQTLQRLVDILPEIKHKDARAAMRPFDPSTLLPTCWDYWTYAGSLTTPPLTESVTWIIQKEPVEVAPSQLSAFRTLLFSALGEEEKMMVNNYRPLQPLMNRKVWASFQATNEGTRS
Carbonic anhydrase 13 (Homo sapiens), sequence (Q8N1Q1 whole entry, looked up): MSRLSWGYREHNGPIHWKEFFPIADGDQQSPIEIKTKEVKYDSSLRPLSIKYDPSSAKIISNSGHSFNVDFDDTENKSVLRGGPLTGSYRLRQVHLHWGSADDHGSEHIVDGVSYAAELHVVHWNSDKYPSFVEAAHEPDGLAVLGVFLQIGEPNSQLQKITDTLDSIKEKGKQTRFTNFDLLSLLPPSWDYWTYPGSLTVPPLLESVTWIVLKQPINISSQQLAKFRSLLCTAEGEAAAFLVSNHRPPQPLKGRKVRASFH
Carbonic anhydrase 6 (Homo sapiens), sequence (P23280 whole entry): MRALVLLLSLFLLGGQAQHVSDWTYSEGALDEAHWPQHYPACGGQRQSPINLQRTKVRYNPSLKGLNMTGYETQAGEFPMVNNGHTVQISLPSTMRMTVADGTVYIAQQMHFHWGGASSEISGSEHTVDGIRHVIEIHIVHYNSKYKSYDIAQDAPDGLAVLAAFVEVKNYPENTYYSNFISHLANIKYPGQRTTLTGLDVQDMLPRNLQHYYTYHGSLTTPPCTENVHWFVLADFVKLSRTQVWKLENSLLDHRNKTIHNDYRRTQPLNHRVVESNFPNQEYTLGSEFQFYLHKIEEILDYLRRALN
Carbonic anhydrase 7 (Homo sapiens), sequence (P43166 whole entry): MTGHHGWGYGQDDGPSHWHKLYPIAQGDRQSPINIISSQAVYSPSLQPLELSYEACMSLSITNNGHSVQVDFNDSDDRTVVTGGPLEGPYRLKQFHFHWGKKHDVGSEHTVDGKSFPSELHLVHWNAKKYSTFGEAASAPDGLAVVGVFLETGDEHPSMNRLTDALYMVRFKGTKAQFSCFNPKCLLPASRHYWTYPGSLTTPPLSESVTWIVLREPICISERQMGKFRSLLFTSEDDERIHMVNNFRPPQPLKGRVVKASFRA
Carbonic anhydrase 4 (Homo sapiens), sequence (P22748 whole entry): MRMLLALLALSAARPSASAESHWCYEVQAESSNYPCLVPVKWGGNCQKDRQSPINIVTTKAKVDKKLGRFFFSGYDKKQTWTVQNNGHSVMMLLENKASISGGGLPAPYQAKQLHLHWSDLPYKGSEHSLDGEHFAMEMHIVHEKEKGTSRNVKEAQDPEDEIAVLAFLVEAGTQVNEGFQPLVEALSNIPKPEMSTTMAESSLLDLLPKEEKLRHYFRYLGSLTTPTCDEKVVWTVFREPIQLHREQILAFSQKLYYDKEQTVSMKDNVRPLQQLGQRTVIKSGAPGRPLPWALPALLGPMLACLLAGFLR
Carbonic anhydrase 14 (Homo sapiens), sequence (Q9ULX7 whole entry): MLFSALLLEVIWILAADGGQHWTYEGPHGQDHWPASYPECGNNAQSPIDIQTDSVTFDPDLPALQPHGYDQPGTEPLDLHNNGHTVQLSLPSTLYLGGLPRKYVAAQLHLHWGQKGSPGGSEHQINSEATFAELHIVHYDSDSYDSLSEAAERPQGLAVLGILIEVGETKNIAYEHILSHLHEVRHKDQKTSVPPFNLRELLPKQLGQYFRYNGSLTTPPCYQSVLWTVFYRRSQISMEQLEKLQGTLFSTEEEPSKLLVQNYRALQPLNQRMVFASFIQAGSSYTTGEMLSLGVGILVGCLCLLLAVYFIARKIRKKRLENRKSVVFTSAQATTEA
Carbonic anhydrase 1 (Homo sapiens), sequence (P00915 2-261 limits assumed): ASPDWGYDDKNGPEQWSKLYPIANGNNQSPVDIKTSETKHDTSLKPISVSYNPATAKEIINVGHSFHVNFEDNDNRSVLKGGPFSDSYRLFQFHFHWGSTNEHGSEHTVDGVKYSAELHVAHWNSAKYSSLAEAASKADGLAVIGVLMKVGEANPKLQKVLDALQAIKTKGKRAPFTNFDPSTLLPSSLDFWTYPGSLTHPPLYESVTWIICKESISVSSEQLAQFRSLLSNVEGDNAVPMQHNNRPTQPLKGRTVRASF
Carbonic anhydrase 3 (Homo sapiens), sequence (P07451 whole entry): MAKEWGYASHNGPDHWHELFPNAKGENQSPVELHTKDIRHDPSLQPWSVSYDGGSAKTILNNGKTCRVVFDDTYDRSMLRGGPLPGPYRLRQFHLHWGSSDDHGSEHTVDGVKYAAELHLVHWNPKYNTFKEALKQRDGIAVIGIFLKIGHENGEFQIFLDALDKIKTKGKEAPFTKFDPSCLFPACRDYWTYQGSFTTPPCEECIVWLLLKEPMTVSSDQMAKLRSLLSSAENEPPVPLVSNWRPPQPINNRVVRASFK
Carbonic anhydrase 12 (Homo sapiens), sequence (O43570 whole entry, canonical isoform): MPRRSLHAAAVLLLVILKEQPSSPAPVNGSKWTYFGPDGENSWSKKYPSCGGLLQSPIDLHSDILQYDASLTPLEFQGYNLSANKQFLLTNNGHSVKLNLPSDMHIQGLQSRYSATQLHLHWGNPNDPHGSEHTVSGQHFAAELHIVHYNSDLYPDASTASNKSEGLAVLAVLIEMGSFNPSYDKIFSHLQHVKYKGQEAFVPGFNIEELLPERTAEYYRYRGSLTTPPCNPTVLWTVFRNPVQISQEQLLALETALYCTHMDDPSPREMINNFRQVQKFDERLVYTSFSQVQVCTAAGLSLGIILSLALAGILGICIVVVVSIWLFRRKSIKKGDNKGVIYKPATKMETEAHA

Row | SMILES | Ka [1] [µM] | Ka [2] [µM] | Ka [3] [µM] | Ka [4] [µM] | Ka [5] [µM] | IC50 [6] [µM] | Ka [7] [µM] | Ka [8] [µM] | Ka [9] [µM] | Ka [10] [µM] | Ka [11] [µM] | IC50 [12] [µM] | Ka [13] [µM] | Ka [14] [µM] | also measured
1 | Cc1ccc([Se]CC(C)N)cc1 (stereo not drawn) | 89.7 | 9.1 | 2.2 | 8.3 | 30.5 | 2.03 | 15.7 | 10.4 | 82.5 | 5.2 | 68.6 | 36.5 | 20.3 | > 100 | 
2 | Cc1ccccc1[Se]CC(C)N (stereo not drawn) | 51.8 | 20 | 2.7 | 4.7 | 71.6 | 5.17 | 23.7 | 14.2 | 83.3 | 12.1 | 49.3 | 16.7 | 54.1 | > 100 | 
3 | CC(N)CSc1ccc(Br)cc1 (stereo not drawn) | 72.9 | 12.4 | 7.4 | 3.8 | 61.6 | 3.89 | 22.7 | 14.8 | 63.3 | 7.7 | 54.4 |  | 5.4 | > 100 | 
4 | CC(N)C[Se]c1ccc(F)cc1 (stereo not drawn) | 90.6 | 13.1 | 6.1 | 2.6 | 48.5 | 10.5 | 20.2 | 13.4 | 22.8 | 19.6 | 46.9 | 13.4 | 13.1 | > 100 | 
5 | CC(N)C[Te]c1ccccc1 (stereo not drawn) | 52.5 | 14.2 | 5.9 | 3.2 | 73.1 | 25.4 | 21.7 | 41.2 | 22.2 | 9.9 | 49.7 |  | 59.7 | > 100 | 
6 | CC(N)CSc1ccccc1Br (stereo not drawn) | 46.7 | 13.3 | 2.4 | 3.6 | 55.9 | 0.724 | 12.8 | 23.2 | 56.6 | 9.5 | 90.9 | 64.8 | 70.8 | > 100 | 
7 | Cc1ccc([Te]CC(C)N)cc1 (stereo not drawn) | 80.4 | 4 | 5.3 | 2.4 | 23.6 | 6.66 | 15.7 | 21.9 | 74.4 | 8.2 | 82.7 |  | 73.5 | > 100 | 
8 | CC(N)C[Se]c1ccc(N(C)C)cc1 (stereo not drawn) | 58.5 | 14 | 9.4 | 6.7 | 76.5 | 7.15 | 21.8 | 12.1 | 70.1 | 22.1 | 44.1 | 21.3 | 72.6 |  | Ka ([14]; filed as activator): 45.1 µM
9 | N[C@H](Cc1ccccc1)C(=O)O [D-PHENYLALANINE] |  |  |  |  |  |  |  |  |  |  |  |  |  |  | Activity [15]: inactive; Activity_index [16]: 0.291; Activity_index [17]: 0.075; Activity [18]: Active; Activity [19]: Active; Activity_index [20]: 0.009; Activity_index [21]: 0.375
10 | COc1ccc([Se]CC(C)N)cc1 (stereo not drawn) | 68.8 | 20.3 | 8.7 | 8.7 | 46.4 | 1.21 | 25.8 | 23.3 | 73.2 | 21.4 | 60.4 | 36.8 | 66.8 | > 100 | 
11 | CC(N)CSc1cccc(Br)c1 (stereo not drawn) | 87.9 | 12.9 | 2.2 | 2.9 | 30.9 | 7.82 | 11.5 | 11.4 | 77.9 | 13.5 | 49.3 |  | 91.7 | > 100 | 
12 | COc1ccc([Te]CC(C)N)cc1 (stereo not drawn) | 52.8 | 3.3 | 8.2 | 9.5 | 37.8 | 14 | 22.5 | 44.9 | 47.9 | 4.6 | 38.2 | 84.2 | 77.3 | > 100 | 
13 | COc1cc([Te]CC(C)N)cc(OC)c1OC (stereo not drawn) | 32.7 | 9.4 | 4.4 | 1.2 | 69.2 |  | 29.5 | 14.3 | 85.2 | 9.5 | 58.3 |  | 60.6 | > 100 | 
14 | Cc1cccc(C)c1[Se]CC(C)N (stereo not drawn) | 78.2 | 20.9 | 9.5 | 1.1 | 31.4 | 1.68 | 22.7 | 21.4 | 81.2 | 6 | 83.3 | 2.79 | 90.8 | > 100 | 
